# Assay results: ChEMBL document CHEMBL1142148, “Antibiotic susceptibility profile of bifidobacteria as affected by oxgall, acid, and hydrogen peroxide stress” (2007)
# What was measured:
# [1] = test system: Bifidobacterium pseudolongum; assay: Antimicrobial activity against 60 min 1 M HCl-stressed Bifidobacterium pseudolongum ATCC 25562 after 18 hrs; type: functional
# How it was run: (§1)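 Mid-log MRS culture pelleted and resuspended in MRS broth brought to pH 2.0 with 1 M HCl, held anaerobically at 37°C for 60 min, then subcultured in MRS (pH 6.5) for 24 h anaerobically before MIC testing by broth microdilution (as for unstressed cells). Table footnote gives 18 h anaerobic regrowth after the stress. MIC is the median of four repetitions.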
# [2] = test system: Bifidobacterium breve; assay: Antimicrobial activity against 90 mins hydrogen peroxide-stressed Bifidobacterium breve R0070 after 18 hrs; type: functional
# How it was run: (§2)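 Stress applied for 90 min at 37°C under anaerobic conditions, using MRS (initial pH 6.5) containing H2O2 at each strain's own inhibitory concentration. The H2O2 level was set beforehand by microplate tolerance testing. Challenged cells were regrown in MRS for 24 h (footnote: 18 h) before MIC testing by broth microdilution. Median of four repetitions.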
# [3] = test system: Bifidobacterium bifidum; assay: Antimicrobial activity against 60 min 1 M HCl-stressed Bifidobacterium bifidum BB12 after 18 hrs; type: functional; how it was run: as §1
# [4] = test system: Bifidobacterium longum; assay: Antimicrobial activity against 90 mins oxgall-stressed Bifidobacterium longum R0175 after 18 hrs; type: functional
# How it was run: (§3)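 Cells pelleted from mid-log MRS culture and resuspended in MRS (initial pH 6.5) with 0.3% (wt/vol) oxgall for 90 min anaerobically at 37°C. They were then regrown in MRS pH 6.5 for 24 h (footnote: 18 h) anaerobically and tested for MIC by the same broth microdilution assay. Median of four repetitions.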
# [5] = test system: Bifidobacterium longum; assay: Antimicrobial activity against 90 mins oxgall-stressed Bifidobacterium longum ATCC 15707 after 18 hrs; type: functional; how it was run: as §3
# [6] = test system: Bifidobacterium longum; assay: Antimicrobial activity against Bifidobacterium longum ATCC 15707; type: functional
# How it was run: (§4)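 Broth microdilution in MRS plus 0.05% L-cysteine-HCl. Mid-log culture adjusted to OD650 0.1, giving about 2.5 × 10^4 to 5.0 × 10^4 CFU/well, then added to twofold serial dilutions of agent. Plates incubated anaerobically at 37°C for 18 h and read at OD650. MIC is the lowest concentration matching the uninoculated blank OD, taken as the median of four repeats.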
# [7] = test system: Bifidobacterium bifidum; assay: Antimicrobial activity against Bifidobacterium bifidum ATCC 15696; type: functional; how it was run: as §4
# [8] = test system: Bifidobacterium longum; assay: Antimicrobial activity against 60 min 1 M HCl-stressed Bifidobacterium longum P/N 601377 after 18 hrs; type: functional; how it was run: as §1
# [9] = test system: Bifidobacterium thermophilum; assay: Antimicrobial activity against 90 mins oxgall-stressed Bifidobacterium thermophilum ATCC 25866 after 18 hrs; type: functional; how it was run: as §3
# [10] = test system: Bifidobacterium bifidum; assay: Antimicrobial activity against 90 mins oxgall-stressed Bifidobacterium bifidum ATCC 15696 after 18 hrs; type: functional; how it was run: as §3
# [11] = test system: Bifidobacterium animalis; assay: Antimicrobial activity against 90 mins hydrogen peroxide-stressed Bifidobacterium animalis ATCC 27536 after 18 hrs; type: functional; how it was run: as §2
# [12] = test system: Bifidobacterium longum; assay: Antimicrobial activity against Bifidobacterium longum P/N 601377; type: functional; how it was run: as §4
# [13] = Antimicrobial activity against 90 mins oxgall-stressed Bifidobacterium infantis ATCC 15697 after 18 hrs; type: functional, Bifidobacterium longum subsp. infantis; settings: Bifidobacterium longum; how it was run: as §3
# [14] = test system: Bifidobacterium bifidum; assay: Antimicrobial activity against 90 mins hydrogen peroxide-stressed Bifidobacterium bifidum R0071 after 18 hrs; type: functional; how it was run: as §2
# [15] = test system: Bifidobacterium breve; assay: Antimicrobial activity against 90 mins oxgall-stressed Bifidobacterium breve ATCC 15700 after 18 hrs; type: functional; how it was run: as §3
# [16] = test system: Bifidobacterium longum; assay: Antimicrobial activity against 90 mins oxgall-stressed Bifidobacterium longum P/N 601377 after 18 hrs; type: functional; how it was run: as §3
# [17] = test system: Bifidobacterium thermophilum; assay: Antimicrobial activity against 90 mins hydrogen peroxide-stressed Bifidobacterium thermophilum ATCC 25866 after 18 hrs; type: functional; how it was run: as §2
# [18] = test system: Bifidobacterium longum; assay: Antimicrobial activity against Bifidobacterium longum ATCC 15708; type: functional; how it was run: as §4
# [19] = Antimicrobial activity against Bifidobacterium infantis ATCC 15697; type: functional, Bifidobacterium longum subsp. infantis; settings: Bifidobacterium longum; how it was run: as §4
# [20] = test system: Bifidobacterium breve; assay: Antimicrobial activity against 90 mins oxgall-stressed Bifidobacterium breve R0070 after 18 hrs; type: functional; how it was run: as §3
# [21] = test system: Bifidobacterium pseudolongum; assay: Antimicrobial activity against 90 mins oxgall-stressed Bifidobacterium pseudolongum ATCC 25562 after 18 hrs; type: functional; how it was run: as §3
# [22] = test system: Bifidobacterium breve; assay: Antimicrobial activity against 60 min 1 M HCl-stressed Bifidobacterium breve R0070 after 18 hrs; type: functional; how it was run: as §1
# [23] = test system: Bifidobacterium breve; assay: Antimicrobial activity against 90 mins hydrogen peroxide-stressed Bifidobacterium breve ATCC 15700 after 18 hrs; type: functional; how it was run: as §2
# [24] = test system: Bifidobacterium thermophilum; assay: Antimicrobial activity against 60 min 1 M HCl-stressed Bifidobacterium thermophilum ATCC 25866 after 18 hrs; type: functional; how it was run: as §1
# [25] = test system: Bifidobacterium bifidum; assay: Antimicrobial activity against Bifidobacterium bifidum BB12; type: functional; how it was run: as §4
# [26] = test system: Bifidobacterium breve; assay: Antimicrobial activity against 60 min 1 M HCl-stressed Bifidobacterium breve ATCC 15700 after 18 hrs; type: functional; how it was run: as §1
# [27] = test system: Bifidobacterium bifidum; assay: Antimicrobial activity against 60 min 1 M HCl-stressed Bifidobacterium bifidum R0071 after 18 hrs; type: functional; how it was run: as §1
# [28] = test system: Bifidobacterium pseudolongum; assay: Antimicrobial activity against Bifidobacterium pseudolongum ATCC 25562; type: functional; how it was run: as §4
# [29] = test system: Bifidobacterium breve; assay: Antimicrobial activity against Bifidobacterium breve R0070; type: functional; how it was run: as §4
# [30] = test system: Bifidobacterium longum; assay: Antimicrobial activity against 60 min 1 M HCl-stressed Bifidobacterium longum ATCC 15707 after 18 hrs; type: functional; how it was run: as §1
# [31] = test system: Bifidobacterium breve; assay: Antimicrobial activity against Bifidobacterium breve ATCC 15700; type: functional; how it was run: as §4
# [32] = test system: Bifidobacterium longum; assay: Antimicrobial activity against 90 mins hydrogen peroxide-stressed Bifidobacterium longum ATCC 15708 after 18 hrs; type: functional; how it was run: as §2
# [33] = test system: Bifidobacterium bifidum; assay: Antimicrobial activity against 90 mins oxgall-stressed Bifidobacterium bifidum R0071 after 18 hrs; type: functional; how it was run: as §3
# [34] = test system: Bifidobacterium animalis; assay: Antimicrobial activity against 60 min 1 M HCl-stressed Bifidobacterium animalis ATCC 27536 after 18 hrs; type: functional; how it was run: as §1
# [35] = test system: Bifidobacterium animalis; assay: Antimicrobial activity against Bifidobacterium animalis ATCC 27536; type: functional; how it was run: as §4
# [36] = test system: Bifidobacterium bifidum; assay: Antimicrobial activity against Bifidobacterium bifidum R0071; type: functional; how it was run: as §4
# [37] = test system: Bifidobacterium bifidum; assay: Antimicrobial activity against 90 mins oxgall-stressed Bifidobacterium bifidum BB12 after 18 hrs; type: functional; how it was run: as §3
# [38] = Antimicrobial activity against 60 min 1 M HCl-stressed Bifidobacterium infantis ATCC 15697 after 18 hrs; type: functional, Bifidobacterium longum subsp. infantis; settings: Bifidobacterium longum; how it was run: as §1
# [39] = test system: Bifidobacterium longum; assay: Antimicrobial activity against Bifidobacterium longum R0175; type: functional; how it was run: as §4
# [40] = test system: Bifidobacterium longum; assay: Antimicrobial activity against 90 mins oxgall-stressed Bifidobacterium longum ATCC 15708 after 18 hrs; type: functional; how it was run: as §3
# [41] = test system: Bifidobacterium longum; assay: Antimicrobial activity against 90 mins hydrogen peroxide-stressed Bifidobacterium longum ATCC 15707 after 18 hrs; type: functional; how it was run: as §2
# [42] = test system: Bifidobacterium longum; assay: Antimicrobial activity against 90 mins hydrogen peroxide-stressed Bifidobacterium longum R0175 after 18 hrs; type: functional; how it was run: as §2
# [43] = test system: Bifidobacterium longum; assay: Antimicrobial activity against 60 min 1 M HCl-stressed Bifidobacterium longum R0175 after 18 hrs; type: functional; how it was run: as §1
# [44] = test system: Bifidobacterium bifidum; assay: Antimicrobial activity against 90 mins hydrogen peroxide-stressed Bifidobacterium bifidum BB12 after 18 hrs; type: functional; how it was run: as §2
# [45] = test system: Bifidobacterium longum; assay: Antimicrobial activity against 90 mins hydrogen peroxide-stressed Bifidobacterium longum P/N 601377 after 18 hrs; type: functional; how it was run: as §2
# [46] = test system: Bifidobacterium thermophilum; assay: Antimicrobial activity against Bifidobacterium thermophilum ATCC 25866; type: functional; how it was run: as §4
# [47] = test system: Bifidobacterium animalis; assay: Antimicrobial activity against 90 mins oxgall-stressed Bifidobacterium animalis ATCC 27536 after 18 hrs; type: functional; how it was run: as §3
structure (smiles),measurement,setting,value
CC1(C)S[C@@H]2[C@H](NC(=O)[C@H](N)c3ccccc3)C(=O)N2[C@H]1C(=O)O [AMPICILLIN],MIC,[1],0.98 µg/mL
same,MIC,[2],0.98 µg/mL
same,MIC,[3],0.98 µg/mL
same,MIC,[4],0.98 µg/mL
same,MIC,[5],0.98 µg/mL
same,MIC,[6],15.6 µg/mL
same,MIC,[7],0.98 µg/mL
same,MIC,[8],0.98 µg/mL
same,MIC,[9],1.9 µg/mL
same,MIC,[10],0.98 µg/mL
same,MIC,[11],3.9 µg/mL
same,MIC,[12],0.98 µg/mL
same,MIC,[13],0.98 µg/mL
same,MIC,[14],0.98 µg/mL
same,MIC,[15],3.9 µg/mL
same,MIC,[16],0.98 µg/mL
same,MIC,[17],3.9 µg/mL
same,MIC,[18],7.8 µg/mL
same,MIC,[19],7.8 µg/mL
same,MIC,[20],0.98 µg/mL
same,MIC,[21],0.98 µg/mL
same,MIC,[22],3.9 µg/mL
same,MIC,[23],3.9 µg/mL
same,MIC,[24],3.9 µg/mL
same,MIC,[25],31.2 µg/mL
same,MIC,[26],0.98 µg/mL
same,MIC,[27],0.98 µg/mL
same,MIC,[28],3.9 µg/mL
same,MIC,[29],15.6 µg/mL
same,MIC,[30],3.9 µg/mL
same,MIC,[31],3.9 µg/mL
same,MIC,[32],3.9 µg/mL
same,MIC,[33],0.98 µg/mL
same,MIC,[34],0.98 µg/mL
same,MIC,[35],15.6 µg/mL
same,MIC,[36],1.9 µg/mL
same,MIC,[37],0.98 µg/mL
same,MIC,[38],0.98 µg/mL
same,MIC,[39],7.8 µg/mL
same,MIC,[40],0.98 µg/mL
same,MIC,[41],0.98 µg/mL
same,MIC,[42],1.9 µg/mL
same,MIC,[43],0.98 µg/mL
same,MIC,[44],0.98 µg/mL
same,MIC,[45],0.98 µg/mL
same,MIC,[46],0.98 µg/mL
same,MIC,[47],0.98 µg/mL
